One compound from ChEMBL document CHEMBL1131311, “Discovery of a novel, potent, and orally active nonpeptide antagonist of the human luteinizing hormone-releasing hormone (LHRH) receptor” (J Med Chem, 1998) can be followed below.

The target in this test is T1, Gonadotropin-releasing hormone receptor (Homo sapiens, UniProt P30968).
T1 sequence (P30968 whole entry): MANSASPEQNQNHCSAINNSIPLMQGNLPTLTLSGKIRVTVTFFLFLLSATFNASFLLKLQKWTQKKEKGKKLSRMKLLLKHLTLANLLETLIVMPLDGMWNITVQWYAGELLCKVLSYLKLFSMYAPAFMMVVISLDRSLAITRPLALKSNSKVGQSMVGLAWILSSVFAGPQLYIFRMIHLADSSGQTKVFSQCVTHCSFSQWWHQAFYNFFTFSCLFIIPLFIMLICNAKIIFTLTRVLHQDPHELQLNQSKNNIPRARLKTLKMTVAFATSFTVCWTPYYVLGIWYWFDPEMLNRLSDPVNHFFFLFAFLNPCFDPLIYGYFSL
The test can be described thus: The Compound was tested for the concentration to inhibit 50% of [125 I ]leuprorelin binding to the cloned human Leutinizing releasing hormone receptor (LHRH) receptor. In a few lines: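 Membranes from CHO cells stably expressing cloned human LHRH receptor (0.2 mg/mL) incubated with [125I]leuprorelin (0.15 nM) and graded compound in Tris/EDTA/BSA buffer with protease inhibitors, pH 7.5, 60 min at 25 °C. Filtration on PEI-coated glass fiber, gamma counting. Nonspecific binding with 1 µM unlabeled leuprorelin. IC50 from pseudo-Hill fit. Means of ≥3 determinations.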

With `CCOC(=O)c1cn(Cc2c(F)cccc2F)c2sc(-c3ccc(N)cc3)c(CN(C)Cc3ccccc3)c2c1=O`, the IC50 was 4 nM.

The term IC50 denotes the midpoint of a concentration-inhibition curve. Read a low IC50 as greater potency.
